Reference: ChEMBL document CHEMBL1135830, “NMR-based modification of matrix metalloproteinase inhibitors with improved bioavailability” (J Med Chem, 2002)

Target: T1, Stromelysin-1 (Homo sapiens, UniProt P08254)
Test: Binding to stromelysin (MMP-3) in the presence of 1-Napthohydroxamate
Parameters: species or system Rattus norvegicus
Details: not given
Procedure, shortened: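 Catalytic domain of stromelysin (residues 81-256), uniformly ¹⁵N-labeled, at 0.3 mM in H₂O/D₂O (9/1) with 50 mM Tris pH 7.0, 20 mM CaCl₂ and 0.05% sodium azide. Compounds were added from perdeuterated DMSO solutions. Binding was detected as changes in sensitivity-enhanced ¹⁵N HSQC spectra (500 MHz), recorded with and without compound.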

T1 sequence (P08254 whole entry): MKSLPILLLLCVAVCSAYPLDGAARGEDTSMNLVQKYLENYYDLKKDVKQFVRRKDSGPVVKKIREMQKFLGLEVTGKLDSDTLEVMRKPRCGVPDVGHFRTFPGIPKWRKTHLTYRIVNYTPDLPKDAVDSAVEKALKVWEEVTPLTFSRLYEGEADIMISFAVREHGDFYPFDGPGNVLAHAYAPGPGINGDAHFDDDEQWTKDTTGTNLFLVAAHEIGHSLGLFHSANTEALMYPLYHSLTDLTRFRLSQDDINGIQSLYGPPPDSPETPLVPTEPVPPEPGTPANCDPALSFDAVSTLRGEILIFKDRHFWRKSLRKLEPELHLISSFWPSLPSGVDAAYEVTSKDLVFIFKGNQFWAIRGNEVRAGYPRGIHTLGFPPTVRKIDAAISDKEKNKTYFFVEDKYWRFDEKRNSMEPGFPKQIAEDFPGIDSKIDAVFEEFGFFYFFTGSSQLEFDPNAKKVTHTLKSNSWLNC

Row | Kd | Compound
1 | < 50 µM | N#Cc1ccc(-c2ccc(O)cc2)cc1
2 | 150 µM | Oc1ccc(-c2ccc(O)cc2)cc1

Row | Compound | Kd
3 | c1ccc(-c2ccncc2)cc1 | 900 µM

Target: T1, Stromelysin-1
Test: Binding to stromelysin (MMP-3) in place of acetohydroxamic acid.
Parameters: species or system Rattus norvegicus
Details: not given
Procedure, shortened: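 Binding detected by sensitivity-enhanced 15N HSQC on uniformly 15N-labeled stromelysin catalytic domain (residues 81-256), 0.3 mM protein in H2O/D2O 9:1 Tris buffer 50 mM pH 7.0, 20 mM CaCl2, 0.05% sodium azide. Ligands added from perdeuterated DMSO, screened at 25.0 mM each; spectra with versus without compound compared for shifts at 500 MHz.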

Row | Kd | Compound
4 | 50 µM | O=C(NO)c1cccc2ccccc12
5 | > 25000 µM | CC(=O)c1ccccn1
6 | > 25000 µM | CCOC(=O)CC(=O)C(F)(F)F
7 | 150 µM | SCc1cccs1
8 | > 25000 µM | O=C(CC(=O)C(F)(F)F)c1ccccc1
9 | 7000 µM | O=C(NO)c1ccccc1 [BENZOHYDROXAMATE]
10 | > 25000 µM | CCOC(=O)NO [ETHYL HYDROXYCARBAMATE]
11 | > 25000 µM | NC(=O)NO [HYDROXYUREA]
12 | 3000 µM | O=C(O)CCS [MERCAPTOPROPIONIC ACID]
13 | > 25000 µM | NC(=O)c1ccccc1O [SALICYLAMIDE]

Row | Compound | Kd
14 | O=C(O)c1ccccc1O [SALICYLIC ACID] | > 25000 µM

System: not listed separately
Test: Half-life period was determined
Assay type: ADME
Details: not given
Procedure, shortened: (§1)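 Rats (4 per compound, across two studies) dosed orally at 30 mg/kg in hydroxypropyl methyl cellulose. Tail-vein blood drawn at intervals over 7 h, deproteinated with 2 volumes methanol containing 0.1% acetic acid. Drug level in the extract quantified by bioassay against recombinant stromelysin.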

Row | half-life | Compound
15 | 2 h | N#Cc1ccc(-c2ccc(OCCOc3ccc4ccccc4c3C(=O)NO)cc2)cc1

System: not listed separately
Test: Cmax was determined
Assay type: ADME, organism-based
Details: in vivo
Procedure, shortened: as §1

Row | Cmax | Compound
16 | 28 µM | N#Cc1ccc(-c2ccc(OCCOc3ccc4ccccc4c3C(=O)NO)cc2)cc1

Target: T1, Stromelysin-1
Test: Inhibition of Stromelysin (MMP-3)
Parameters: species or system Rattus norvegicus
Details: not given

Row | IC50 | Compound
17 | 50 µM | O=C(NO)c1cccc2ccccc12
18 | 0.062 µM | N#CCc1cccc(-c2ccc(S(=O)(=O)CCOc3ccc4ccccc4c3C(=O)NO)cc2)c1
19 | 10 µM | N#Cc1ccc(-c2ccc(OCCCOc3ccc4ccccc4c3C(=O)NO)cc2)cc1
20 | 10 µM | COc1ccc(-c2ccc(S(=O)(=O)NCCc3ccc4ccccc4c3C(=O)NO)cc2)cc1
21 | > 10 µM | N#Cc1ccc(-c2ccc(OCc3ccc4ccccc4c3C(=O)NO)cc2)cc1

System: Rattus norvegicus
Test: Bioavailability after peroral administration at 30 mg/kg against Stromelysin in rat
Assay type: ADME, organism-based
Details: not given
Procedure, shortened: as §1

Row | IC50 | Compound
22 | 0.34 µM | N#Cc1ccc(-c2ccc(OCCOc3ccc4ccccc4c3C(=O)NO)cc2)cc1
23 | 0.057 µM | N#Cc1ccc(-c2ccc(OCCC(=O)NO)cc2)cc1

Target: T1, Stromelysin-1
Test: Binding to stromelysin (MMP-3) in the presence of acetohydroxamic acid
Parameters: species or system Rattus norvegicus
Details: not given
Procedure, shortened: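 Uniformly 15N-labeled stromelysin catalytic domain (residues 81-256) at 0.3 mM in 50 mM Tris, pH 7.0, H2O/D2O 9/1, with 20 mM CaCl2 and 0.05% sodium azide. Sensitivity-enhanced 15N HSQC spectra were recorded at 500 MHz with and without compound added in perdeuterated DMSO. Binding was read from changes in the HSQC spectrum.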

Row | Kd | Compound
24 | < 50 µM | N#Cc1ccc(-c2ccc(O)cc2)cc1
